Laboratory results taken from ChEMBL document CHEMBL3232979, “Discovery of a novel series of orally active nociceptin/orphanin FQ (NOP) receptor antagonists based on a dihydrospiro(piperidine-4,7'-thieno[2,3-c]pyran) scaffold” (J Med Chem, 2014).
Blank lines part the entries; values can stand above or below the molecule they belong to. Calls of active or inactive are those of the source. No cut-off for these calls is given here.

How the values were obtained:
[1] = Plasma elimination half life in Sprague-Dawley rat at 1 mg/kg, iv; assay type: ADME, organism-based; set-up: dose 1 mg/kg, route intravenous; details: read-out: beta t1/2 (converted)
Method in brief: (§1)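 Male Sprague-Dawley rats (n = 3 per treatment), fasted 4–24 h, dosed iv bolus at 1 mg/kg or po at 3 or 10 mg/kg in 20% (w/w) Captisol in 25 mM phosphate buffer pH 2. Arterial blood sampled 0–16 or 24 h into EDTA, and plasma protein-precipitated with internal standard. LC-MS/MS quantitation against plasma standard curve (1–50 000 ng/mL). Noncompartmental analysis. F = dnAUCpo/dnAUCiv.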

[2] = Plasma clearance in Sprague-Dawley rat at 1 mg/kg, iv; assay type: ADME, organism-based; set-up: dose 1 mg/kg, route intravenous; method in brief: as §1
Rattus norvegicus [3] = assay: Reversal of Ro64-6198-incued hypothermia in Sprague-Dawley rat at 0.1 to 0.3 mg/kg, po administered 60 mins before Ro64-6198 challenge measured after 120 mins; assay type: functional, organism-based
Method in brief: (§2)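 Male Sprague-Dawley rats, 225 g, housed 2 per cage, acclimated at least 90 min. Rectal temperature was taken, then oral gavage of vehicle or test compound (0.03, 0.1 or 0.3 mg/kg). A second temperature was taken at 60 min, then Ro64-6198 (6 mg/kg sc) or vehicle was given, and a third temperature 120 min later. Between-group ANOVA with Dunnett posthoc tests against vehicle and agonist controls.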

Rattus norvegicus [4] = assay: Toxicity in Sprague-Dawley rat assessed as basal body temperature at 0.03 to 0.3 mg/kg, po after 60 mins; details: in vivo, 1 h
[5] = Oral bioavailability in Sprague-Dawley rat at 10 mg/kg; assay type: ADME, organism-based; details: in vivo; method in brief: as §1
[6] = Volume of distribution in Sprague-Dawley rat at 1 mg/kg, iv; assay type: ADME, organism-based; set-up: dose 1 mg/kg, route intravenous; details: in vivo; method in brief: as §1
[7] = target: Kappa-type opioid receptor (Homo sapiens, UniProt P41145); assay: Displacement of [3H]-diprenorphine from human kappa opioid receptor after 120 mins by cell based assay
Sequence of Kappa-type opioid receptor (P41145 whole entry): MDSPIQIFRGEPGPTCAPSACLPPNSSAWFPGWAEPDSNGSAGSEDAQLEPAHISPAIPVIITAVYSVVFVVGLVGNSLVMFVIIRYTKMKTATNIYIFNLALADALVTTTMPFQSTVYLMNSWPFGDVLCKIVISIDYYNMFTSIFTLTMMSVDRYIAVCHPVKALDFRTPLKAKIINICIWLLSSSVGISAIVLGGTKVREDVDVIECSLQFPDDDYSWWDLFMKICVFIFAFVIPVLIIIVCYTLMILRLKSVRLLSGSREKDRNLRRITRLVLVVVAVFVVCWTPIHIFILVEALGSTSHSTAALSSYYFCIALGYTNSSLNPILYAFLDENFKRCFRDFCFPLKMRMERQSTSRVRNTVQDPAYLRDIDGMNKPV
Method in brief: (§3)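 Radioligand binding with [3H]-diprenorphine on membranes from CHO cells overexpressing recombinant human kappa, mu or delta opioid receptor; Ki determined.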

Rattus norvegicus [8] = assay: Reversal of Ro64-6198-incued hypothermia in po dosed Sprague-Dawley rat administered 60 mins before Ro64-6198 challenge measured after 120 mins; assay type: functional, organism-based; method in brief: as §2
[9] = AUC (0 to infinity) in Sprague-Dawley rat at 10 mg/kg, po; assay type: ADME, organism-based; set-up: time infinity, dose 10 mg/kg, route oral; details: plasma; method in brief: as §1
Mu-type opioid receptor = Mu-type opioid receptor (Homo sapiens, UniProt P35372); assay: Displacement of [3H]-diprenorphine from human mu opioid receptor after 120 mins by cell based assay; method in brief: as §3
Sequence of Mu-type opioid receptor (P35372 whole entry): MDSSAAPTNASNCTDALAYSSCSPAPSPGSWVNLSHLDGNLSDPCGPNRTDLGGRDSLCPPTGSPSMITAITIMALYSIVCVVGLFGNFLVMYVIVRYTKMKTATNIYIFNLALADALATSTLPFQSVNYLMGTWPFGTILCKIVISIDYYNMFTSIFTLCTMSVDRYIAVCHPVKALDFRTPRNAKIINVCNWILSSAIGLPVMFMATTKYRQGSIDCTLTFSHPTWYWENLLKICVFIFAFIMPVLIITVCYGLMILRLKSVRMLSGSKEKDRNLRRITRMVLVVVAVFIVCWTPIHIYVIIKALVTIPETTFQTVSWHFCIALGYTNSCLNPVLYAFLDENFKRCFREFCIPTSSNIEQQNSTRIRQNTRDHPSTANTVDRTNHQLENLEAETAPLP

[10] = target: Delta-type opioid receptor (Homo sapiens, UniProt P41143); assay: Displacement of [3H]-diprenorphine from human delta opioid receptor after 120 mins by cell based assay; method in brief: as §3
Sequence of Delta-type opioid receptor (P41143 whole entry): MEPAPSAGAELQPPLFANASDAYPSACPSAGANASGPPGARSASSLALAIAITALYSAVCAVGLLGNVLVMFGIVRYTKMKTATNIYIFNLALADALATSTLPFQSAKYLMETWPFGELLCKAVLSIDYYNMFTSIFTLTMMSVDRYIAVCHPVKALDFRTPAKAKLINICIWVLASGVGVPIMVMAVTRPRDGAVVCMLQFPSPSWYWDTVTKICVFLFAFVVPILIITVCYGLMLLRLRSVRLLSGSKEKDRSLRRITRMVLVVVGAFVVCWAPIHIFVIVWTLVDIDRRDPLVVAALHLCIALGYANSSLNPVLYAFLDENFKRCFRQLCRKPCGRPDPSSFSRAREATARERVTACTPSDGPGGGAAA

Nociceptin receptor = Nociceptin receptor (Homo sapiens, UniProt P41146); assay: Displacement of [3H]-nociceptin from human recombinant NOP receptor expressed in CHO cells after 60 mins by scintillation counting; assay type: cell-based
Sequence of Nociceptin receptor (P41146 whole entry): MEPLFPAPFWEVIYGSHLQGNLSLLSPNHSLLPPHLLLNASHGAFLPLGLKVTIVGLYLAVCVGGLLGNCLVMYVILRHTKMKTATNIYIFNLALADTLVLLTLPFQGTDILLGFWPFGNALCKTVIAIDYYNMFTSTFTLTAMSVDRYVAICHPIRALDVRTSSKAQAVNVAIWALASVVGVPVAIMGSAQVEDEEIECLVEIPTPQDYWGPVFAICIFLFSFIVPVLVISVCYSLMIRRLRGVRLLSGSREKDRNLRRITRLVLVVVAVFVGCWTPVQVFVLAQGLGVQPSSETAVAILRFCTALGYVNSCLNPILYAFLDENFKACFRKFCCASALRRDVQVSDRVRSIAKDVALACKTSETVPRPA

Rattus norvegicus [11] = assay: Ex vivo receptor occupancy of NOP receptor in Sprague-Dawley rat brain at 10 mg/kg, po after 24 hrs by LC-MS/MS analysis; assay type: functional
Method in brief: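 Male Sprague-Dawley rats, 220–300 g, 12 h light:dark cycle, free chow and water. A single oral 10 mg/kg dose or oral vehicle was given. 24 h later, nonlabeled tracer was given as an iv tail-vein bolus at 3 μg/kg. Brain was taken 40 min after tracer (hypothalamus, striatum), homogenized in ACN with 0.1% formic acid, centrifuged, diluted with water and read by LC-MS/MS.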

[12] = Oral bioavailability in Sprague-Dawley rat at 3 mg/kg; assay type: ADME, organism-based; details: in vivo; method in brief: as §1
[13] = AUC (0 to infinity) in Sprague-Dawley rat at 3 mg/kg, po; assay type: ADME, organism-based; set-up: time infinity, dose 3 mg/kg, route oral; details: plasma; method in brief: as §1
[14] = Metabolic stability in rat hepatic microsomes assessed as GSH-adduct formation; assay type: ADME, Liver, Microsome
Method in brief: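 GSH trapping: compounds incubated with rat hepatic microsomes and glutathione; metabolite profiling by LC/MS for GSH conjugates.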

Structure (SMILES): Cc1nn(-c2ncccc2CO)cc1CN1CCC2(CC1)OCC(F)(F)c1cc(Cl)sc12.O=C(O)C(O)C(O)C(=O)O
half-life [1]: 3.8 h
clearance [2]: 23.9 mL/min/kg
Activity (Rattus norvegicus [3]): Active
Activity (Rattus norvegicus [4]): Non-toxic
bioavailability [5]: 57%
Vd [6]: 5.3 L/kg
Ki [7]: > 375000 pM
Activity (Rattus norvegicus [8]): Dose-dependent effect
AUC(0-inf) [9]: 4100 ng·h/mL
Ki (Mu-type opioid receptor): > 375000 pM
Ki [10]: > 375000 pM
Ki (Nociceptin receptor): 105 pM
Occ (Rattus norvegicus [11]): 62%

Structure (SMILES): Cc1nn(-c2ncccc2F)cc1CN1CCC2(CC1)OCCc1cc(F)sc12
Ki (Nociceptin receptor): 139 pM

Structure (SMILES): Cc1nn(-c2c(F)cccc2F)cc1CN1CCC2(CC1)OCCc1cc(F)sc12
Ki (Nociceptin receptor): 71.1 pM

Structure (SMILES): Cc1nn(-c2ncccc2CN(C)C)cc1CN1CCC2(CC1)OCC(F)(F)c1cc(Cl)sc12.O=C(O)C(O)C(O)C(=O)O
Ki [7]: > 375000 pM
Ki (Mu-type opioid receptor): > 375000 pM
Ki [10]: > 375000 pM
Ki (Nociceptin receptor): 371 pM
Occ (Rattus norvegicus [11]): 72%

Structure (SMILES): Cc1nn(-c2c(F)cccc2CN(C)C)cc1CN1CCC2(CC1)OCC(F)(F)c1cc(Cl)sc12.O=C(O)C(O)C(O)C(=O)O
Ki [7]: > 375000 pM
Ki (Mu-type opioid receptor): > 375000 pM
Ki [10]: > 375000 pM
Ki (Nociceptin receptor): 145 pM
Occ (Rattus norvegicus [11]): 97%

Ki [7]: > 375000 pM
Ki (Mu-type opioid receptor): > 375000 pM
Ki [10]: > 375000 pM
Ki (Nociceptin receptor): 91.6 pM
Structure (SMILES): Cc1nn(-c2ncccc2-c2ncc[nH]2)cc1CN1CCC2(CC1)OCC(F)(F)c1cc(Cl)sc12
Occ (Rattus norvegicus [11]): 88%

Structure (SMILES): COCc1cccnc1-n1cc(CN2CCC3(CC2)OCCc2cc(Cl)sc23)c(C)n1
Ki (Nociceptin receptor): 90.8 pM

Structure (SMILES): Cc1nn(-c2c(F)cccc2F)cc1CN1CCC2(CC1)OCC(F)(F)c1cc(Cl)sc12.O=C(O)C(O)C(O)C(=O)O
bioavailability [12]: 49%
half-life [1]: 10.8 h
AUC(0-inf) [13]: 438 ng·h/mL
clearance [2]: 52.9 mL/min/kg
Vd [6]: 28.2 L/kg
Ki [7]: > 375000 pM
Ki (Mu-type opioid receptor): > 375000 pM
Ki [10]: > 375000 pM
Ki (Nociceptin receptor): 172 pM
Occ (Rattus norvegicus [11]): 49%

Structure (SMILES): Cc1nn(-c2ncccc2F)cc1CN1CCC2(CC1)OCC(F)(F)c1cc(Cl)sc12.O=C(O)C(O)C(O)C(=O)O
bioavailability [12]: 62%
half-life [1]: 12.1 h
AUC(0-inf) [13]: 1820 ng·h/mL
clearance [2]: 19.8 mL/min/kg
Vd [6]: 13.6 L/kg
Ki [7]: > 375000 pM
Ki (Mu-type opioid receptor): > 375000 pM
Ki [10]: > 375000 pM
Ki (Nociceptin receptor): 176 pM
Occ (Rattus norvegicus [11]): 55%

Structure (SMILES): COCc1cccnc1-n1cc(CN2CCC3(CC2)OCCc2cc(F)sc23)c(C)n1
Ki (Nociceptin receptor): 93.9 pM

Structure (SMILES): Cc1nn(-c2c(F)cccc2CO)cc1CN1CCC2(CC1)OCC(F)(F)c1cc(Cl)sc12.O=C(O)C(O)C(O)C(=O)O
half-life [1]: 3.9 h
clearance [2]: 60.5 mL/min/kg
bioavailability [5]: 51%
Vd [6]: 12.7 L/kg
Ki [7]: > 375000 pM
AUC(0-inf) [9]: 1280 ng·h/mL
Ki (Mu-type opioid receptor): > 375000 pM
Ki [10]: > 375000 pM
Ki (Nociceptin receptor): 114 pM
Occ (Rattus norvegicus [11]): 87%

Structure (SMILES): Cc1nn(-c2c(F)cccc2C(N)=O)cc1CN1CCC2(CC1)OCCc1cc(F)sc12
Ki (Nociceptin receptor): 95.4 pM

Structure (SMILES): CNCc1cccc(F)c1-n1cc(CN2CCC3(CC2)OCC(F)(F)c2cc(Cl)sc23)c(C)n1.O=C(O)C(O)C(O)C(=O)O
Ki [7]: > 375000 pM
Ki (Mu-type opioid receptor): > 375000 pM
Ki [10]: > 375000 pM
Ki (Nociceptin receptor): 97 pM
Occ (Rattus norvegicus [11]): 100%

Structure (SMILES): Cc1nn(-c2c(F)cccc2CN(C)C)cc1CN1CCC2(CC1)OCCc1cc(Cl)sc12
Ki (Nociceptin receptor): 122 pM

Structure (SMILES): Cc1nn(-c2c(F)cccc2CN(C)C)cc1CN1CCC2(CC1)OCCc1cc(F)sc12
Ki (Nociceptin receptor): 64.8 pM

Structure (SMILES): COCc1cccnc1-n1cc(CN2CCC3(CC2)OCC(F)(F)c2cc(Cl)sc23)c(C)n1.O=C(O)C(O)C(O)C(=O)O
Ki [7]: > 375000 pM
Ki (Mu-type opioid receptor): > 375000 pM
Ki [10]: > 375000 pM
Ki (Nociceptin receptor): 185 pM
Stability [14]: Stable
Occ (Rattus norvegicus [11]): 90%
